ChEMBL document CHEMBL4823301, “Synthesis of acyclic nucleoside phosphonates targeting flavin-dependent thymidylate synthase in Mycobacterium tuberculosis” (Bioorg Med Chem, 2021)
Calls of active or inactive are those of the source. No cut-off for these calls is given here.

Legend:
[1] = biological target: T1, Flavin-dependent thymidylate synthase (Mycobacterium tuberculosis) (UniProt P9WG57); assay: (§1) Inhibition of Mycobacterium tuberculosis H37Rv ThyX expressed in Escherichia coli BL21(DE3) using 100 uM dUMP as substrate in absence of FAD cofactor at 200 uM incubated for 10 mins prior to the injection of NADPH and measured upto 20 mins by NADPH oxidase based spectrophotometric analysis; details: time 30.0 min
T1 sequence (whole entry): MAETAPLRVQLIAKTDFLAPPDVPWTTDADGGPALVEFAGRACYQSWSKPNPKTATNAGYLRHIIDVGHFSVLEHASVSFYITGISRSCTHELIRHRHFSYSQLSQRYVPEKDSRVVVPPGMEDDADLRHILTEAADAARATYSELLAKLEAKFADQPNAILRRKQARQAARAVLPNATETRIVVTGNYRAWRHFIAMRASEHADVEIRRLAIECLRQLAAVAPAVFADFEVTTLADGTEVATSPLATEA

[2] = biological target: T1, Flavin-dependent thymidylate synthase (Mycobacterium tuberculosis); assay: as §1, with “presence” for “absence”, “analysis relative to control” for “analysis”; details: time 30.0 min
Summary of the method: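 Mtb ThyX from E. coli BL21(DE3)/pLysS carrying pET24d, purified and stored at −20 °C, with a FAD:ThyX ratio of 1:3. Compound was preincubated 10 min at 25 °C. Injected NADPH started the reaction, and A340 fall was read up to 20 min. Duplicates; % inhibition = (1−Vi/Vo)×100 from initial rates.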

[3] = biological target: T1, Flavin-dependent thymidylate synthase (Mycobacterium tuberculosis); assay: Inhibition of Mycobacterium tuberculosis H37Rv ThyX expressed in Escherichia coli BL21(DE3) using 10 uM dUMP as substrate in presence of FAD cofactor at 200 uM incubated for 10 mins prior to the injection of NADPH and measured upto 20 mins by NADPH oxidase based spectrophotometric analysis; details: time 30.0 min
[4] = Inhibition of flavin-dependent thymidylate synthetase (unknown origin); design: species or system Bacteria

Structure (SMILES)	inhibition [1]	inhibition [2] [%]	inhibition [3]	Ki [4] [nM]
CCCCCCNC(=O)NCC#Cc1ccc2c(c1)c(=O)[nH]c(=O)n2CC=CCP(=O)(O)O	inactive	14.9	inactive	–
O=C1c2ccccc2C(=O)C(c2ccco2)C1O (configuration not stated)	–	–	–	28
O=c1[nH]c(=O)n(CC=CCP(=O)(O)O)c2ccccc12	inactive	15.8	inactive	–
CCCCCCCC(=O)NCC#Cc1ccc2c(=O)[nH]c(=O)n(CC=CCP(=O)(O)O)c2c1	inactive	14.9	inactive	–
CCCCCCNC(=O)NCC#Cc1cn(CC=CCP(=O)(O)O)c(=O)[nH]c1=O	inactive	0	inactive	–
O=C(Cc1ccccc1)NCC#Cc1ccc2c(=O)[nH]c(=O)n(CC=CCP(=O)(O)O)c2c1	inactive	14.7	inactive	–
O=C(Cc1ccccc1)NCC#Cc1ccc2c(c1)c(=O)[nH]c(=O)n2CC=CCP(=O)(O)O	inactive	0	inactive	–
CCCCCCNC(=O)NCC#Cc1ccc2c(=O)[nH]c(=O)n(CC=CCP(=O)(O)O)c2c1	inactive	31.8	inactive	–
O=c1[nH]c(=O)n(CC=CCP(=O)(O)O)cc1Cc1ccccc1	inactive	23.7	inactive	–
CCCCCCCC(=O)NCC#Cc1cn(CC=CCP(=O)(O)O)c(=O)[nH]c1=O	inactive	0	inactive	–
CCCCCCCC(=O)NCC#Cc1ccc2c(c1)c(=O)[nH]c(=O)n2CC=CCP(=O)(O)O	inactive	0	inactive	–
Cc1ccc2c(c1)c(=O)[nH]c(=O)n2CC=CCP(=O)(O)O	inactive	26.2	inactive	–
COc1ccc2c(=O)[nH]c(=O)n(CC=CCP(=O)(O)O)c2c1	inactive	26.4	inactive	–
